Columns and labels:
Homo sapiens = organism: Homo sapiens; test: Inhibition of ADP-induced platelet aggregation in human platelet-rich plasma.; format: functional, organism-based
[1] = molecular target: Integrin alpha-IIb/beta-3 (Homo sapiens, UniProt P05106+P08514); test: Fibrinogen receptor binding affinity was determined by assaying for inhibition of [3H]1 binding to purified Fibrinogen Receptor isolated from human platelets and reconstituted in liposomes
How it was run: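 Competition binding of the tritiated ligand [³H]-1 to the fibrinogen receptor glycoprotein complex GPIIb/IIIa, purified from human platelets and reconstituted into liposomes. The read-out is inhibition of radioligand binding.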

Chain of Integrin alpha-IIb/beta-3 (P05106 27-788 limits assumed): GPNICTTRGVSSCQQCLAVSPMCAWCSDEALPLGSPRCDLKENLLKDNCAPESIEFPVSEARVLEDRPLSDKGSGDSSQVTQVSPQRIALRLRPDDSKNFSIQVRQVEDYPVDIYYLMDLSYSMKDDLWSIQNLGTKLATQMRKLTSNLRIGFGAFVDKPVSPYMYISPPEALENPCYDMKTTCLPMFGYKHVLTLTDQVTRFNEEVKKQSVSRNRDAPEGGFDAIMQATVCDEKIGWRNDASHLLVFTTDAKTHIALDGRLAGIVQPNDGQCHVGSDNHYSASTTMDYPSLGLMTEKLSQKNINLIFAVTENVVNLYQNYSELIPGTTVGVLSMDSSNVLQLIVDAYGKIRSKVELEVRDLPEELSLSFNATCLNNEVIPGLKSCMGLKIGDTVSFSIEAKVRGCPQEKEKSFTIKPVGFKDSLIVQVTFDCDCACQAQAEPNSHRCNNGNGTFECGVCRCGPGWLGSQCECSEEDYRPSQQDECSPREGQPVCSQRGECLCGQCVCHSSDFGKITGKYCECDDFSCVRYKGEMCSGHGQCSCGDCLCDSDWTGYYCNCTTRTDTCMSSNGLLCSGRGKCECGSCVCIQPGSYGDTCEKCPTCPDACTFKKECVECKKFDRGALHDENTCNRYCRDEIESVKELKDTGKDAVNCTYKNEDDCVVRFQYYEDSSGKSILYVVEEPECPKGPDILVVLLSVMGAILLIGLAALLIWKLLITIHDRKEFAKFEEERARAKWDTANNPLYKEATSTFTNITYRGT
Chain of Integrin alpha-IIb/beta-3 (P08514 32-887 limits assumed): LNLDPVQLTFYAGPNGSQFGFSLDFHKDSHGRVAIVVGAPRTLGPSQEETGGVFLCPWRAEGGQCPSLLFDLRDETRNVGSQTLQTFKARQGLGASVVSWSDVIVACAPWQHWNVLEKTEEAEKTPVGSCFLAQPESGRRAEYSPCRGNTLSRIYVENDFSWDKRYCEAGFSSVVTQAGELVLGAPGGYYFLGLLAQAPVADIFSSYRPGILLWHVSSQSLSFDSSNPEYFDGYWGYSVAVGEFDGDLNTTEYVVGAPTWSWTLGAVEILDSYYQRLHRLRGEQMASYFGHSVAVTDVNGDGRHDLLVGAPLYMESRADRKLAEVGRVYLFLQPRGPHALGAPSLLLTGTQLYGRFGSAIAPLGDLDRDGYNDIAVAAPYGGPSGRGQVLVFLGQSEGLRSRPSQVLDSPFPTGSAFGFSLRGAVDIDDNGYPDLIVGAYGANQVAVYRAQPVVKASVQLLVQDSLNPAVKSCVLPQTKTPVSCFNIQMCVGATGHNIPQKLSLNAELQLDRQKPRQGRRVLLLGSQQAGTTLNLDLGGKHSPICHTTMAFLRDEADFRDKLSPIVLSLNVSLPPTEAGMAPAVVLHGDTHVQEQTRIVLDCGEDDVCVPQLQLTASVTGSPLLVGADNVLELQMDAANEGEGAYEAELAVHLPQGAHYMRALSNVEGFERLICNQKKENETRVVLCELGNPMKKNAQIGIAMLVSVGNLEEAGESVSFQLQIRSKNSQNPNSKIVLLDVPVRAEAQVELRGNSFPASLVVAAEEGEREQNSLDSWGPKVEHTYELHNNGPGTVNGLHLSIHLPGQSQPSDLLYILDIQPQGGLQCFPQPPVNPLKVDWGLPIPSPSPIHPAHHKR
Chain of Integrin alpha-IIb/beta-3 (P08514 891-1039 limits assumed): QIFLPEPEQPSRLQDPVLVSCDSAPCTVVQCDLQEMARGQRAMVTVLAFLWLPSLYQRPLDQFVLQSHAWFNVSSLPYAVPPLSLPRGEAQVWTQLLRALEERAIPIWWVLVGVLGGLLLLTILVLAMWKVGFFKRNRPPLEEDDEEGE

IC50 (Homo sapiens) [nM] | Ki [1] [nM] | SMILES
> 200000 |  | N=C(N)c1ccc(C(=O)Nc2ccc3c(c2)NC(CC(=O)O)CN(CCc2ccccc2)C3=O)cc1 (configuration not stated)
8300 | 800 | N=C(N)c1ccc(NC(=O)c2ccc3c(c2)NC(CC(=O)O)CN(CCc2ccccc2)C3=O)cc1 (configuration not stated)
7400 | 750 | O=C(O)CC1Nc2cc(/C=C\CCC3CCNCC3)ccc2CN(CCc2ccccc2)C1=O (configuration not stated)
3900 |  | N=C(N)c1ccc(NC(=O)c2ccc3c(c2)NC(CC(=O)O)CCC3)cc1 (configuration not stated)
> 200000 | 22500 | CN(C(=O)c1ccc2c(c1)CN(CCC(=O)O)C(=O)CC2)c1ccc(C(=N)N)cc1
23000 |  | N=C(N)c1ccc(C(=O)Nc2ccc3c(c2)CN(CC(=O)O)C(=O)NC3)cc1
3000 | 540 | N=C(N)c1ccc(NC(=O)c2ccc3c(c2)NC(CC(=O)O)CN(CCc2ccccc2)C3)cc1 (configuration not stated)
510 | 4.7 | O=C(O)CC1Nc2cc(C(=O)NCCC3CCNCC3)ccc2CN(CCc2ccccc2)C1=O (configuration not stated)
930 | 80 | O=C(O)CC1Nc2cc(CCCCC3CCNCC3)ccc2CN(CCc2ccccc2)C1=O (configuration not stated)
2200 | 500 | N=C(N)c1ccc(NC(=O)c2ccc3c(c2)N[C@H](CC(=O)O)C(=O)N(CCc2ccccc2)C3)cc1
175 | 19 | O=C(O)CC1Nc2cc(/C=C/CCC3CCNCC3)ccc2CN(CCc2ccccc2)C1=O (configuration not stated)
3100 | 1200 | N=C(N)c1ccc(C(=O)Nc2ccc3c(c2)CN(CC(=O)O)C(=O)CN3)cc1
130 | 2 | N=C(N)c1ccc(C(=O)Nc2ccc3c(c2)NC(CC(=O)O)C(=O)N(CCc2ccccc2)C3)cc1 (configuration not stated)
> 200000 | > 50000 | CN(C(=O)c1ccc2c(c1)CN(CC(=O)O)C(=O)CC2)c1ccc(C(=N)N)cc1
34 | 2 | N=C(N)c1ccc(NC(=O)c2ccc3c(c2)N[C@@H](CC(=O)O)C(=O)N(CCc2ccccc2)C3)cc1
15 | 1.9 | CN(CCC1CCNCC1)C(=O)c1ccc2c(c1)NC(CC(=O)O)C(=O)N(CCc1ccccc1)C2 (configuration not stated)
2100 | 290 | N=C(N)c1ccc(C(=O)Nc2ccc3c(c2)CN(CCC(=O)O)C(=O)CN3)cc1
4700 |  | N=C(N)c1ccc(NC(=O)c2cccc(NC(CC(=O)O)C(=O)O)c2)cc1 (configuration not stated)

From ChEMBL document CHEMBL1132577, “Conformational preferences in a benzodiazepine series of potent nonpeptide fibrinogen receptor antagonists” (J Med Chem, 1999)
